# Compound activity (PubChem BioAssay)
# In the library only some 3.1% were active in any assay of this set; here they are far more common.
# PP5 inh: PP5 phosphatase inhibitors, primary screen, biochemical, fluorescence; Serine/threonine-protein phosphatase 5 (Homo sapiens), P53041; purified PP5c, OMFP substrate fluorescence; inhibition, % at 6.7 µM; 0.18% of 320,000 active; AID 1987, 2009;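 active = inhibition above the campaign's mean inhibition across all tested compounds plus 3 SD, cut at about 9.5% in these data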;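 also: 0% = DMSO only and 100% = 100 µM cantharidin control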
# PP1 counter: PP1-alpha phosphatase inhibitors, primary screen, counter-screen for PP5 inhibitor project, biochemical, fluorescence, OMFP substrate, single point. inhibition, % at 6.7 µM. purified PP1alpha. AID 2235, 2010. Serine/threonine-protein phosphatase PP1-alpha catalytic subunit (Homo sapiens), P62136. 0.9% of 320,000 active;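 active = inhibition above the mean inhibition of all tested compounds plus 3 SD, computed separately for each screening campaign, cut at about 15% in these data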
# Myeloid diff MLP: induction of myeloid progenitor differentiation, primary screen, cell-based, flow cytometry, MLPCN library; ER-HoxA9 myeloid progenitors, lysozyme-GFP differentiation; calls only at 10 µM; 1% of 360,000 active; AID 624256, 2012;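 active = normalized GFP-positive differentiation at or above the plate's own cutoff, the solvent-only control mean plus 3 SD; inconclusive = no clear call, values can overlap the other calls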;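 also: cells exposed to compound for four days before flow analysis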
# core dimer inh: inhibitors of HCV core protein dimerization, primary screen, biochemical, TR-FRET, high-throughput; TR-FRET GST/Flag-core106 dimerization, 1536-well; inhibition, % at 5 µM; 0.33% of 300,000 active;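 active = inhibition above the mean of all tested compounds plus 3 SD, set per screening campaign, cut at about 45% in these data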
#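 Assay system: tagged HCV core106 pair (GST and Flag); medium: KF-containing HEPES buffer, pH 7.45, DTT, CHAPS, BSA; also added: Eu donor and XL665 acceptor anti-tag antibodies; dosing: 5 µM single dose; timing: compound-protein-antibody incubation 4 h at 22.5 °C; signal: TR-FRET 671 and 617 nm emission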
# NadD block: inhibitors of S. aureus NadD, primary screen, biochemical, colorimetric, uHTS. AID 602399, 2012. purified NadD enzyme, colorimetric absorbance read-out. Nicotinate-nucleotide adenylyltransferase NadD (Staphylococcus aureus N315). 0.78% of 360,000 active. inhibition, % at 20 µM; in the data active = inhibition above about 26%
# Fh CTSL1 inh: Fasciola hepatica cathepsin L1 inhibitors, primary screen, counter-screen for PFM18AAP inhibitor project, biochemical, QFRET, fluorogenic peptide substrate; recombinant F. hepatica cathepsin L1, Z-Leu-Arg-MCA fluorescence; inhibition, % at 5.96 µM; AID 1906, 2009; 0.49% of 300,000 active;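 active = inhibition above the mean of all tested compounds plus 3 SD, set per screening campaign, cut at about 17% in these data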;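 also: 0% = plate median of test compound wells and 100% = 1 µM Z-Phe-Ala-diazomethylketone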
# An asterisk follows results filed as active; i = inactive; ? = inconclusive; . = not tested or not shown; + = active, no number.
SMILES,PP5 inh,PP1 counter,Myeloid diff MLP,core dimer inh,NadD block,Fh CTSL1 inh
COc1cc(OC)cc(C(=O)NCc2cccnc2)c1,1,-1,i,-6,-4,19*
CCOC(=O)C1=C(C)c2ccccc2OC1(CC)C(=O)OCC (centres undefined),.,.,i,.,-3,.
Fc1ccc(-[n+]2nc(Nc3ccccc3)sc2-c2cccc(Cl)c2Cl)cc1,2,17*,i,-30,4,3
Cc1ccccc1N1CCN(C2=NC(=O)/C(=C/c3cn[nH]c3-c3ccccc3)S2)CC1,-1,0,i,-7,41*,-8
Clc1ccccn1,-2,-6,i,.,3,.
CC(C)CC1=C/C(=C/c2ccc(-c3ccccc3)o2)C(=O)O1,1,7,i,24,74*,0
COc1cc2cc(Br)cc(Br)c2nc1C,4,2,i,63*,-6,2
CN(c1ccccc1)S(=O)(=O)c1ccc(Cl)c(C(=O)NCc2ccccc2CN2CCCC2)c1,1,-3,i,.,-1,.
O=Nc1c(O)c2ccccc2c2ccccc12,3,3,?,-73,4,6
Nc1ccc2nc(-c3cccnc3)[nH]c2c1,-3,-3,i,-20,-6,4
CCOC(=O)c1c(-c2ccco2)csc1NC(=O)COC(=O)c1cnccn1,-2,15,i,67*,20,40*
O=C1c2[nH]nc(-c3ccccc3O)c2C(c2ccccc2)N1Cc1ccco1 (centres undefined),4,10,+,12,4,1
CCOC(=O)c1sc(N=NC2=C(O)CCCC2=O)c(C(=O)OCC)c1C,0,4,i,22,38*,8
N#C/C(=C/c1ccc(-c2ccccc2)o1)c1nc(-c2cccs2)cs1,1,1,+,2,0,2
O=S(=O)(Nc1nc2ccccc2nc1NCc1ccco1)c1ccccc1,-2,-1,+,3,1,2
C=CCn1c(C)cc(C(=O)Cn2ncc(Cl)c(Cl)c2=O)c1C,0,9,?,51*,17,4
COc1cc(N2CCOCC2)ccc1C=C(C#N)C#N,-2,0,i,6,0,-7
CC1CCN(S(=O)(=O)c2ccc(NC(=O)C3CCN(C(=O)c4ccco4)CC3)cc2)CC1,4,3,i,-7,-2,-5
COc1ccc(/C=C/C(=O)NC(=S)NNC(=O)Cc2cccs2)cc1OC,2,3,i,14,5,5
O=C(C1=C(O)C(=O)N(CCN2CCOCC2)C1c1cccc(Br)c1)c1cc2ccccc2o1 (centres undefined),1,19*,i,9,16,4
CC1(c2ccccc2)CC(C)(C)N2C(=O)C3(C(C#N)=C(N)Oc4cc(O)ccc43)c3cccc1c32 (centres undefined),7,2,i,6,5,-6
Cc1c(CCC(=O)O)c(=O)oc2cc3occ(-c4ccc(Br)cc4)c3cc12,-1,10,+,26,4,6
CCOc1cc(C)cc2oc(=O)cc(-c3ccccc3)c12,2,3,i,-3,2,1
O=C(CC(=O)c1ccccc1)CS(=O)(=O)c1ccccc1,.,.,i,.,4,.
COc1ccc(NC(=O)CC(C)NCCCN2CCCC2=O)cc1 (centres undefined),0,-3,+,4,-5,-1
c1ccc(-c2ncc(-c3ccn[nH]3)s2)cc1,0,16*,.,7,5,1
Cn1c(=O)c2ncn(CC(=O)Nc3ccc4c5c(cccc35)CC4)c2n(C)c1=O,3,-1,+,39,4,-1
NNC(=O)c1oc2nc(-c3ccco3)cc(-c3ccco3)c2c1N,3,6,i,3,17,4
